Measurements: publication PMC9476936 (ACS Pharmacology & Translational Science, 2021)
Like-named read-outs stand apart in the source and are kept apart here. Each block holds one molecule with its values, some of them ahead of it.

Tests used:
[1] = tested on: ABCB1; details: cited from earlier work
[2] = target: T1, human ABCB1 (Homo sapiens, UniProt P08183); format: biochemical
[3] = target: T2, human ABCG2 (Homo sapiens, UniProt Q9UNQ0); experiment: Vanadate; format: biochemical; details: read-out: IC50 for ATPase activity of ABCG2; light activation (+hv) 690 nm, 0.05 J/cm2, 50 mW/cm2; membrane vesicles
T2 sequence (Q9UNQ0 1-655): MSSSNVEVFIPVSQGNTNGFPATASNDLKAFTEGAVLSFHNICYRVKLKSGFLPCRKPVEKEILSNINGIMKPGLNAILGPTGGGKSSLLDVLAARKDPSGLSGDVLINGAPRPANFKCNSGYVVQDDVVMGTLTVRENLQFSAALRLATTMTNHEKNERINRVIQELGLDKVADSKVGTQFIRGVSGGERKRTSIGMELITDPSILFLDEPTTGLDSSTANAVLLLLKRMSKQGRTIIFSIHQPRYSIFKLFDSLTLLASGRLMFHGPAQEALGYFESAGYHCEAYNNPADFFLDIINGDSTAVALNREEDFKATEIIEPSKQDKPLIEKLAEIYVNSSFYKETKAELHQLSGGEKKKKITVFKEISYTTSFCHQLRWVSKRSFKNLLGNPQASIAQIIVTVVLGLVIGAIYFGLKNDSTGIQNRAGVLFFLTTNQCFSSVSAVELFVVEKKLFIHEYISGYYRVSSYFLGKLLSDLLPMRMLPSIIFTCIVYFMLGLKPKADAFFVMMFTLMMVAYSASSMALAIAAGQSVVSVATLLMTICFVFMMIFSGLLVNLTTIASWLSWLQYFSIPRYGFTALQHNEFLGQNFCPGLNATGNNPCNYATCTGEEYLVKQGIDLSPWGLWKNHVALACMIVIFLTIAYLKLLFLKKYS

[4] = target: T1, human ABCB1; format: biochemical; remark: listed apart in the source
[5] = target: T1, human ABCB1; format: biochemical; remark: listed apart in the source
[6] = target: T2, human ABCG2; format: biochemical
Summary of the method: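 Human ABCG2 (N-terminal His10) vesicles from baculovirus-infected High Five cells; 35 μg protein/50 μL in MES-Tris pH 6.8 buffer with 2 mM DTT. Photosensitizer (0–20 μM) added at 37 °C for 3 min, then 690 nm light (0–5 J/cm2, 50 mW/cm2). Fixed 0.5 J/cm2 for the dose series; fixed 2 μM for the fluence series. Denatured at 37 °C for 20 min, 7% Tris-acetate gel, 10 μg/lane, colloidal blue stain, densitometry.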

[7] = target: T1, human ABCB1; format: biochemical; details: 2 μM BPD, 690 nm
[8] = 2 μM BPD, light fluence increased from 0 to 5 J/cm2
[9] = BPD 20 μM + light 690 nm, 5 J/cm2, 50 mW/cm2

T1 sequence (P08183 whole entry): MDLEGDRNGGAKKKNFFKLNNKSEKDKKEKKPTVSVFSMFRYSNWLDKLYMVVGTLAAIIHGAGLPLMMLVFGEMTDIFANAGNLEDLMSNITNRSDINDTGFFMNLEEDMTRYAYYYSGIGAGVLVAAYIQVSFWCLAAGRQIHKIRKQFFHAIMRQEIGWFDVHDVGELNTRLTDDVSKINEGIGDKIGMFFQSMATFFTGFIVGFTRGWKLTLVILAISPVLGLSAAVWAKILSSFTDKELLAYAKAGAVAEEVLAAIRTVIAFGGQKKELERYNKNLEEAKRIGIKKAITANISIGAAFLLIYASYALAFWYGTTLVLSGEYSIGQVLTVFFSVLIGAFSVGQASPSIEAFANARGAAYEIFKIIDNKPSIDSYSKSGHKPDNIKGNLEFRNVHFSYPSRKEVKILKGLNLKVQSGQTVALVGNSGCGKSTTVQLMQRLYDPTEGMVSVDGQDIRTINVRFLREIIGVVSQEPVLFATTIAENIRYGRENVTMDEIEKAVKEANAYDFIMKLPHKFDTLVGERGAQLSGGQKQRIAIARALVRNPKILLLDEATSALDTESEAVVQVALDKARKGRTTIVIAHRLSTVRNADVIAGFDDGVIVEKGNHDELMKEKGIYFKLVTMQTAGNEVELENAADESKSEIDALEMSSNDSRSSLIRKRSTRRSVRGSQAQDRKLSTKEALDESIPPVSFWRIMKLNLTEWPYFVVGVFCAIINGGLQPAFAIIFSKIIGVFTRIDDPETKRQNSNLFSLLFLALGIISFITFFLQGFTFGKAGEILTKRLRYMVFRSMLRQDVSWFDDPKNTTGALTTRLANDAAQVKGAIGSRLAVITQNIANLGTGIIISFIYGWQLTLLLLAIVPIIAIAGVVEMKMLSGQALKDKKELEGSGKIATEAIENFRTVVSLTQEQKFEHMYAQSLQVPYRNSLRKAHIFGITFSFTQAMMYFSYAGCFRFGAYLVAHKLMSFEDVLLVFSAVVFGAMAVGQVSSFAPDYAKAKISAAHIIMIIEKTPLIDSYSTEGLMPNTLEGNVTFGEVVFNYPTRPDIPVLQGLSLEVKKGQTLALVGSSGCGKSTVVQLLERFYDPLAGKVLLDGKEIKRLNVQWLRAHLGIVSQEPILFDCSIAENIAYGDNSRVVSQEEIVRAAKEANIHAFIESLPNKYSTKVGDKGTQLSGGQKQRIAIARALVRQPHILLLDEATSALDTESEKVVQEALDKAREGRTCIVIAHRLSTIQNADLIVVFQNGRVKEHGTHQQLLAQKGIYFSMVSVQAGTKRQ

Molecule: COc1cc2c(cc1OC)CN(CCc1ccc(NC(=O)c3cccc4c(=O)c5cccc(OC)c5[nH]c34)cc1)CC2 [elacridar]
concentrations inhibiting both drug transport and ATPase activity of ABCB1 [1]: sub-micromolar concentrations

Molecule: COc1cc2c(cc1OC)CN(CCc1ccc(NC(=O)c3cc(OC)c(OC)cc3NC(=O)c3cnc4ccccc4c3)cc1)CC2 [tariquidar]
concentrations inhibiting both drug transport and ATPase activity of ABCB1 [1]: sub-micromolar concentrations

Molecule: O[C@@H](COc1cccc2ncccc12)CN1CCN([C@@H]2c3ccccc3[C@@H]3[C@H](c4ccccc42)C3(F)F)CC1 [zosuquidar]
concentrations inhibiting both drug transport and ATPase activity of ABCB1 [1]: sub-micromolar concentrations

further reduction of ATPase activity of ABCB1 by light activation ([2]; +hv 690 nm, 0.05 J/cm2, 50 mW/cm2 versus −hv, stated jointly for ABCB1 and ABCG2): up to 12 fold
IC50 ([2]; read-out: IC50 for ATPase activity of ABCB1, light activation (+hv) 690 nm, 0.05 J/cm2, 50 mW/cm2, membrane vesicles): 700 ± 100 nM
IC50 [3]: 800 ± 100 nM
reduction of ATPase activity of ABCB1 in nanodiscs ([4]; absence of light activation): 51.7 ± 5.3%
reduction of ATPase activity of ABCB1 in nanodiscs ([4]; light activation 690 nm, 0.05 J/cm2, 50 mW/cm2): 97.3 ± 1.3%
reduction of monomeric ABCB1 band intensity [5, 8]: 9.1 fold
BPD concentration at which ABCB1 aggregation bands became evident ([5]; 0.5 J/cm2, 690 nm): higher than 0.5 μM
band corresponding to monomeric ABCB1 [5, 9]: disappeared
intensity of protein band of monomeric (non-aggregated) ABCB1 ([5]; BPD alone 20 μM, no light): did not alter
reduction of monomeric ABCG2 band intensity [6, 8]: 5.4 fold
BPD concentration at which ABCG2 aggregation bands became evident ([6]; 0.5 J/cm2, 690 nm): higher than 0.5 μM
band corresponding to monomeric ABCG2 [6, 9]: disappeared
intensity of protein band of monomeric (non-aggregated) ABCG2 ([6]; BPD alone 20 μM, no light): did not alter
disappearance of protein band corresponding to monomeric ABCB1 in nanodiscs ([7]; 50 mW/cm2, 0.5 J/cm2): 49.0 ± 2.6%
disappearance of protein band corresponding to monomeric ABCB1 in nanodiscs ([7]; 50 mW/cm2, 5 J/cm2): 88.0 ± 3.5%
Molecule: benzoporphyrin derivative [BPD]
